Consider five molecules from paper PMC11261619 (Journal of Agricultural and Food Chemistry, 2024).

One assay addresses T1, doOR11A1 (Dipodomys ordii, UniProt A0A1S3GF11).
T1 sequence (A0A1S3GF11 1-311): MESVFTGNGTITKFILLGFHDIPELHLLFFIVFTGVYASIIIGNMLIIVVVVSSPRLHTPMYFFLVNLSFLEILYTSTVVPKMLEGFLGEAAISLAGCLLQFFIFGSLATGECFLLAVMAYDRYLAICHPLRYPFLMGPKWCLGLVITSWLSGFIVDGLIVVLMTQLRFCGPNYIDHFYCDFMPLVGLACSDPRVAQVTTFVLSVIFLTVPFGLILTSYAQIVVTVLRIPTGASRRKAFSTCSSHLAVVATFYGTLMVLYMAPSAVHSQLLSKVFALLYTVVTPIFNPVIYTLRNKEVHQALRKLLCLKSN
Briefly: cAMP luminescence. The class given is cell-based, Kangaroo rat (Dipodomys ordii). A digest of the protocol:
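HEK-293 cells (DMEM, 4.5 g/L glucose, 10% FBS, 2 mM L-glutamine, penicillin/streptomycin; 37 °C, 5% CO2) co-transfected via ViaFect with the ortholog coding region in IL-6-HaloTag-pFN210A and pGloSensor-22F. Luminescence was averaged before and after odorant application, then baseline-subtracted and mock-subtracted. Responses were normalized to OR1A1 response to (R)-(−)-carvone (30 μmol/L). EC50 came from nonlinear sigmoidal regression; mean ± SD, n = 3–6 independent transfections.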

Another assay concerns the target T2, human OR11A1 (Homo sapiens, UniProt Q9GZK7).
T2 sequence (Q9GZK7 1-315): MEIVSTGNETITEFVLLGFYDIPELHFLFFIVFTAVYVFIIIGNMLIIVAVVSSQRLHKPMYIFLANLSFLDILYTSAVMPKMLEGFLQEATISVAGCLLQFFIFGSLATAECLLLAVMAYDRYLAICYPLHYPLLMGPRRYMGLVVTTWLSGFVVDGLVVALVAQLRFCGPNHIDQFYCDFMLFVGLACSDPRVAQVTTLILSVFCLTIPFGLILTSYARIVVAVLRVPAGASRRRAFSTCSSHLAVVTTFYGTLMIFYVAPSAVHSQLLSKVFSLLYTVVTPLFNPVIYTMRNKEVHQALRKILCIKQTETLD
The assay can be described thus: cAMP luminescence. In kind it is cell-based. Particulars: for KFO screening signal on human OR11A1 relative to 3σ-threshold: each KFO 300 μmol/L, triplicate, normalized to response of OR11A1 to geosmin; for Concentration-dependent activation of OR11A1 (concentration–response validation): normalized to OR1A1 response to (R)-(−)-carvone (30 μmol/L), n = 3.

As for `C[C@H]1CCC[C@@]2(C)CCCC[C@]12O` [geosmin, (4S,4aS,8aR)-4,8a-dimethyloctahydronaphthalen-4a(2H)-ol], on doOR11A1 (doOR11A1 vs human OR11A1), the “Sensitivity of kangaroo rat receptor compared to its human ortholog” value is reported as “more than 100 fold”. Moreover, at doOR11A1 (homologues across species vs human OR11A1), the “Sensitivities of OR11A1 homologues across species compared to the human receptor” value is on record as “up to 100 fold”. Further, at doOR11A1 (normalized to OR1A1 response to (R)-(−)-carvone (30 μmol/L)), the “Efficacy of response to geosmin among OR11A1 orthologs” value is “most effective responder”.

On to `CSCCCO` [methionol, 3-(methylsulfanyl) Propanol (methionol)], for which, on human OR11A1, the “KFO screening signal on human OR11A1 relative to 3σ-threshold” value is given as “reached the 3σ-threshold” and the “Concentration-dependent activation of OR11A1 (concentration–response validation)” value (“Concentration-dependent activation” below) was “could not be validated”.

Take `CC12CCC(CC1)C(C)(C)O2` [1,8-cineol]: at human OR11A1, the “KFO screening signal on human OR11A1 relative to 3σ-threshold” value was “reached the 3σ-threshold” and the “Concentration-dependent activation” value was “could not be validated”.

In the case of `CCCCC(=O)OCC` [ethyl pentanoate], on human OR11A1, the “KFO screening signal on human OR11A1 relative to 3σ-threshold” value is on record as “above the 3σ-threshold” and the “Concentration-dependent activation” value was “could not be validated”.

Take `C=Cc1ccc(O)cc1` [4-ethenylphenol]: on human OR11A1, the “KFO screening signal on human OR11A1 relative to 3σ-threshold” value is recorded as “above the 3σ-threshold” and the “Concentration-dependent activation” value is recorded as “could not be validated”.
